High-throughput results from PubChem BioAssay.
Rows were chosen to be rich in hits. Some 4.1% of all compounds tested hit in one or more screens of this group.
KCNQ1 block – inhibitors of human KCNQ1 channel, primary screen, cell-based, thallium flux, high-throughput. AID 2642, 2010. hit rate 1.3% among 310,000. B-score at 10 µM. CHO-K1 KCNQ1, FluxOR thallium flux fluorescence; hits give high values;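 active means compounds whose thallium flux B-score, printed positive for inhibition, exceeds three library SD while starting fluorescence stays within three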;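 further: channel opened by potassium depolarization with thallium stimulus after 20 min compound exposure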
KCNK9 inh – KCNK9 potassium channel inhibitors, primary screen, HEK293 cells, thallium flux; B-score at 10 µM; AID 488922, 2010; hit rate 1.2% among 310,000; Potassium channel subfamily K member 9 (Homo sapiens), Q9NPC2; FluxOR thallium flux fluorescence; hits give low values;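 active means ratio B-score over 3 SD below the library mean, with starting fluorescence within 5 SD of its mean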;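 further: negative B-score means less thallium flux so channel inhibition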
Target sequence (Q9NPC2 whole entry, looked up): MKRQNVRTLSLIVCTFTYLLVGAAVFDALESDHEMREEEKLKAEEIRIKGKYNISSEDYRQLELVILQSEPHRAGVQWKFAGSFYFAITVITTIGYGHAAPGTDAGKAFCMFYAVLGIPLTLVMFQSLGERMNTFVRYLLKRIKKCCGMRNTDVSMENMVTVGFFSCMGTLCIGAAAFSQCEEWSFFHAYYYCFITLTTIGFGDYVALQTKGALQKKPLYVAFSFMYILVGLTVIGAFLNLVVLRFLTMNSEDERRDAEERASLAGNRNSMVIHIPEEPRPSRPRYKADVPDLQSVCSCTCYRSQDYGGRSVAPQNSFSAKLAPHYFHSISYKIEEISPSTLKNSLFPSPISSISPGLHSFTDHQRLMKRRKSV
KCNQ1 act – potentiators or activators of KCNQ1 channel, primary screen, cell-based, thallium flux, high-throughput; Potassium voltage-gated channel subfamily KQT member 1 (Homo sapiens), P51787; CHO-K1 KCNQ1, thallium flux FluxOR fluorescence; hits give high values; B-score at 10 µM; hit rate 0.35% among 310,000;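 active means fluorescence ratio B-score, a plate-corrected score, at least three library SD, with initial intensity B-score within 5 SD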
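System: Stable KCNQ1 CHO-K1 line | Incubation: 90 min dye loading and 20 min compound exposure, both at room temperature | Measure: Ratio B score | Medium: Assay buffer for compound exposure, DMSO matched across wells | Compound dosing: Single-concentration screen | Probe or stimulus: K+/Tl+ depolarizing stimulus | Measured by: Kinetic FluxOR fluorescence, 10 s baseline plus 110 s post-stimulus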
KCC2 mod – KCC2 cotransporter modulators, thallium flux, primary screen, cell-based, HEK293 KCC2, FluoZin-2 fluorescence, MLSMR; KCC2 cells, thallium flux FluoZin-2 fluorescence; hit rate 2.2% among 190,000; B-score of Tl+ flux slope (higher = more flux/activation; lower = inhibition) at 10 µM; Solute carrier family 12 member 5 (Homo sapiens), Q9H2X9;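 active means thallium flux slope and its plate-corrected score both differing from the plate sample mean at a set confidence after two filtering rounds, in either direction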;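 further: slope of fluorescence scaled to starting intensity during 10 to 20 s after thallium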
hERG rescue – hERG rescue from dofetilide block, primary screen, cell-based, CHO-hERG, FluxOR thallium flux, dofetilide IC70. Voltage-gated inwardly rectifying potassium channel KCNH2 (Homo sapiens), Q12809. dofetilide IC70 present. activation (rescue from dofetilide block), less the hit threshold, % at 10 µM. hit rate 0.51% among 310,000;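 active means activation above the mean of controls blocked by dofetilide plus 5 SD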;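 further: thallium influx through hERG after potassium depolarization seen as dye fluorescence rise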
KCNK3 block – human KCNK3 channel inhibitors, primary screen, CHO cells, FluxOR thallium flux, B-score. FluxOR fluorescence; hits give low values. B-score at 10 µM. hit rate 0.84% among 340,000. AID 602410, 2012;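 active means B-score under library mean minus 4 SD, starting fluorescence ratio at most library mean plus 5 SD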;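 further: more negative B-score means stronger inhibition of thallium flux through KCNK3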
KCNK9 inh conf – KCNK9 potassium channel inhibitors, confirmation, HEK293 cells, thallium flux, duplicate; shares compounds with KCNK9 inh; FluxOR thallium flux fluorescence; inhibition, % at 10 µM; hit rate 43% among 4,900; AID 492992, 2010;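 active means thallium signal inhibited by more than 5 SD of the compound-free buffer control wells, on both duplicate plates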;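 further: 0% = assay buffer control wells without compound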
Kir21 sel – mouse Kir2.1 channel inhibition, confirmation, selectivity assay for KCNK9 modulator project, cell-based, HEK293, thallium flux; AID 492993, 2010; Kir2.1 cells, FluxOR thallium flux fluorescence; shares compounds with KCNK9 inh; hit rate 4% among 4,900; inhibition, % at 10 µM;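 active means thallium signal drop more than 5 SD beyond the mean of the no-compound control wells, seen in both duplicate plates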;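 further: signal is fluorescence rise after thallium addition divided by baseline fluorescence; plate controls were assay buffer only for no effect and full block by chlorpromazine control for full effect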
KCNK9 uninduced – thallium flux in non-induced HEK293 cells, confirmation, counter-screen for KCNK9 inhibitor project, cell-based, second counter screen, non-induced KCNK9-HEK293; shares compounds with KCNK9 inh; inhibition, % at 10 µM; FluxOR thallium flux; hit rate 40% among 4,900;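 active means thallium signal drop beyond 5 SD of the untreated control mean, on both duplicate plates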;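 further: plate controls were buffer only IC0 wells for no effect and SID17386958 at its maximal inhibitory level for full effect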
The depositor's hits bear a star.

What do the screens show for `c1ccc(-c2noc(CN3CCN(c4ccccc4)CC3)n2)cc1`?
KCNQ1 block: inactive; KCNK9 inh: inactive; KCNQ1 act: inactive; hERG rescue: -10; KCNK3 block: inactive

Results for CCCCC(CC)C(=O)Nc1ccc(C#N)cc1 (stereo not drawn) ?
KCNQ1 block: inactive; KCNK9 inh: inactive; KCNQ1 act: inactive; KCC2 mod: 0.43; hERG rescue: -2; KCNK3 block: inactive

How did Fc1ccc(Cn2c(SCc3ccc(F)c(F)c3)nnc2C(F)(F)F)cc1 do in these assays?
KCNQ1 block: inactive; KCNK9 inh: -9*; KCNQ1 act: inactive; hERG rescue: -18; KCNK3 block: inactive; KCNK9 inh conf: 29%*; Kir21 sel: inactive; KCNK9 uninduced: 38%*

How did O=S(=O)(c1ccc(OC(F)(F)F)cc1)N1CCCC(c2ccccc2)C1 (stereo not drawn) do in these assays?
KCNQ1 block: inactive; KCNK9 inh: -11*; KCNQ1 act: inactive; hERG rescue: -3; KCNK3 block: inactive; KCNK9 inh conf: inactive; Kir21 sel: inactive; KCNK9 uninduced: inactive

Results for CC(C)c1ccc(NC(=O)c2cccc(Br)c2)cc1 ?
KCNQ1 block: inactive; KCNK9 inh: -8.8*; KCNQ1 act: inactive; KCC2 mod: 0.39; hERG rescue: -8; KCNK3 block: inactive; KCNK9 inh conf: 38%*; Kir21 sel: inactive; KCNK9 uninduced: inactive

Results for COc1cccc(-c2ccc(SCc3ccccn3)nn2)c1 ?
KCNQ1 block: inactive; KCNK9 inh: inactive; KCNQ1 act: inactive; KCC2 mod: -1.7; hERG rescue: -23; KCNK3 block: inactive; KCNK9 inh conf: inactive; Kir21 sel: inactive; KCNK9 uninduced: inactive

Results for O=C(CCc1ccccc1)n1nc(-c2ccccc2)nc1NCc1ccco1 ?
KCNQ1 block: inactive; KCNK9 inh: -8.4*; KCNQ1 act: inactive; KCC2 mod: 0.4; hERG rescue: -9; KCNK3 block: inactive; KCNK9 inh conf: inactive; Kir21 sel: inactive; KCNK9 uninduced: 33%*

How did CCOC(=O)C1CCN(c2nc(-c3ccc(Br)cc3)nc3ccccc23)CC1 do in these assays?
KCNQ1 block: inactive; KCNK9 inh: -8.8*; KCNQ1 act: inactive; KCC2 mod: 0.5; hERG rescue: -12; KCNK3 block: inactive; KCNK9 inh conf: inactive; Kir21 sel: inactive; KCNK9 uninduced: 22%*

Results for Cc1ccc(Cl)cc1N1CCN(S(=O)(=O)c2cccc(S(=O)(=O)N3CCCC3)c2)CC1 ?
KCNQ1 block: inactive; KCNK9 inh: -10*; KCNQ1 act: inactive; KCC2 mod: -0.36; hERG rescue: -7; KCNK3 block: -11*; KCNK9 inh conf: 49%*; Kir21 sel: inactive; KCNK9 uninduced: 32%*

Results for CCc1nc2c(n1O)CCc1nonc1-2 ?
KCNQ1 block: inactive; KCNK9 inh: inactive; KCNQ1 act: inactive; KCC2 mod: 1.6; hERG rescue: -9; KCNK3 block: inactive

What do the screens show for `Cc1ccc(NC(=O)C(=O)N2CCCC2)cc1Cl`?
KCNQ1 block: inactive; KCNK9 inh: inactive; KCNQ1 act: inactive; KCC2 mod: 0.031; hERG rescue: 2; KCNK3 block: inactive

What do the screens show for `O=C(Nc1ccnn1C1CCN(Cc2ccc(CO)o2)CC1)c1ccccc1Cl`?
KCNQ1 block: inactive; KCNK9 inh: inactive; KCNQ1 act: inactive; hERG rescue: -2; KCNK3 block: inactive

Results for CCOc1cc(C(=O)Nc2ccc(S(=O)(=O)Nc3nnc(CC)s3)cc2)cc(OCC)c1OCC ?
KCNQ1 block: inactive; KCNK9 inh: inactive; KCNQ1 act: inactive; hERG rescue: -5; KCNK3 block: inactive

Results for CCOc1ccc(S(=O)(=O)NCCC(=O)OCN2C(=O)c3ccccc3C2=O)cc1 ?
KCNQ1 block: inactive; KCNK9 inh: inactive; KCNQ1 act: inactive; hERG rescue: -7; KCNK3 block: inactive

What do the screens show for `O=S(=O)(NC1CC1)c1ccc(Br)cc1N1CCC[C@H]1CO`?
KCNK3 block: inactive

What do the screens show for `CCOC(=O)c1nn(-c2cccc(Cl)c2)c2nc(Nc3ccccc3)cc(=O)n12`?
KCNQ1 block: inactive; KCNK9 inh: inactive; KCNQ1 act: inactive; KCC2 mod: 0.56; hERG rescue: -6; KCNK3 block: inactive

Results for COc1ccc(-c2cc(CCCC(=O)N3CCN(c4ccc(OC)cc4)CC3)no2)cc1 ?
KCNQ1 block: inactive; KCNK9 inh: inactive; KCNQ1 act: inactive; KCC2 mod: -0.93; hERG rescue: -11; KCNK3 block: inactive

What do the screens show for `CCOC(=O)c1c(NC(=O)C2COc3ccccc3O2)sc2c1CC(C)(C)NC2(C)C` (stereo not drawn)?
KCNQ1 block: inactive; KCNK9 inh: inactive; KCNQ1 act: inactive; KCC2 mod: 0.76; hERG rescue: -18; KCNK3 block: inactive

Results for CC(C)Cn1c(SC(C)C(=O)Nc2ccc3c(c2)OCCO3)nc2ccccc2c1=O (stereo not drawn) ?
KCNQ1 block: inactive; KCNK9 inh: -8.5*; KCNQ1 act: inactive; hERG rescue: -3; KCNK3 block: inactive; KCNK9 inh conf: inactive; Kir21 sel: inactive; KCNK9 uninduced: inactive

Results for CCN(CC)C(=O)Oc1ccc(Cl)c2cccnc12 ?
KCNQ1 block: inactive; KCNK9 inh: inactive; KCNQ1 act: inactive; KCC2 mod: 0.00046; hERG rescue: -10; KCNK3 block: inactive
